This is an account of results in ChEMBL document CHEMBL1132472, “Synthesis and pharmacological evaluation of some 8-cyanopyrido[3', 2':4,5]thieno[3,2-d]triazine derivatives as inhibitors of nitric oxide and eicosanoid biosynthesis” (J Med Chem, 1999).

For assay [1], the species on record is Mus musculus. The assay is described as follows: (§1) Ability to inhibit the generation of NO by stimulated murine peritoneal macrophages. In kind it is functional. Also noted: concentration or dose not given beside the values. The essentials:
(§2)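 Thioglycolate-elicited mouse peritoneal macrophages (lavage 4 days after ip 10% thioglycolate), adhered 2 h at 37 °C in arginine (1 mM)-containing buffered medium with 10% FBS. Cells stimulated with E. coli LPS 10 µg/mL for 24 h at 37 °C with test compound or vehicle. Supernatant nitrite measured fluorimetrically. IC50 from ≥4 concentrations (n = 6). Mean ± SEM.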

The target of assay [2] is T1, Nitric oxide synthase, inducible (Mus musculus) (UniProt P29477).
T1 sequence (whole entry): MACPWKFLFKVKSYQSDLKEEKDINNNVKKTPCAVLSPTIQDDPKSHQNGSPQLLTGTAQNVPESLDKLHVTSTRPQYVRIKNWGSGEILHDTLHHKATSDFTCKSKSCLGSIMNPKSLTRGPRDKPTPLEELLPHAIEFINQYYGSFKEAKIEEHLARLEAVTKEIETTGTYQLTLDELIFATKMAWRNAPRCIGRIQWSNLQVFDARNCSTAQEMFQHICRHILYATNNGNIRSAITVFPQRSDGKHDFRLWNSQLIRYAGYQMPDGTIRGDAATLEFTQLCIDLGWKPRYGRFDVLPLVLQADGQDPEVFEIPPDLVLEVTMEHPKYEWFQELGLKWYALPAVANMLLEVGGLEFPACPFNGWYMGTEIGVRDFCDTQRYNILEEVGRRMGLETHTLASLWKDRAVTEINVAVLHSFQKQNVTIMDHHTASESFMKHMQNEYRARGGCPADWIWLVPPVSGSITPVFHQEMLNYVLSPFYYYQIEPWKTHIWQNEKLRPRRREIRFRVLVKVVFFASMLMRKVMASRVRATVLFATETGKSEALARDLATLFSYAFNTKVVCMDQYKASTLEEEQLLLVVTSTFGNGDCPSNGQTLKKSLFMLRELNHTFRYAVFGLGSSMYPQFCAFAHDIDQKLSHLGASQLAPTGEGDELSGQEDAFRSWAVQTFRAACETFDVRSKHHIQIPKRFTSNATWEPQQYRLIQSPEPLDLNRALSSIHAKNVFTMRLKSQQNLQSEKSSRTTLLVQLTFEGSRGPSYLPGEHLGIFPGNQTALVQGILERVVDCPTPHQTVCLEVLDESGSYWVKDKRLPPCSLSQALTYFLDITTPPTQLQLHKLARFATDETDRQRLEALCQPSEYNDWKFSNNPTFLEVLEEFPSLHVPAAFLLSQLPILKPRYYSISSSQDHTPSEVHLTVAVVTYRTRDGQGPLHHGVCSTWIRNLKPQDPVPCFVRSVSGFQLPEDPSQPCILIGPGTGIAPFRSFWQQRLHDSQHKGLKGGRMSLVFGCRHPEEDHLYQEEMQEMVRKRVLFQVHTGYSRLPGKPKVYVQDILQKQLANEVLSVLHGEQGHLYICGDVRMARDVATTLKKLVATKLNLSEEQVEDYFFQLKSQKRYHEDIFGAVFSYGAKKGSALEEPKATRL
Description: In vitro activity at a concentration of 10 uM against Inducible nitric oxide synthase (iNOS).

The species named for assay [3] is Mus musculus. Description: (§3) Ability to inhibit the accumulation of PGE-2 in stimulated murine peritoneal macrophages. It is filed as functional. Also noted: concentration or dose not given beside the values. In a few lines: (§4)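 Mouse peritoneal macrophages were elicited by ip thioglycolate (10%) and collected by lavage 4 days later. Adherent cells were stimulated with E. coli LPS (10 µg/mL) at 37 °C for 24 h with compound or vehicle. Supernatant PGE₂ was measured by radioimmunoassay. IC50 was calculated from at least four significant concentrations (n = 6).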

In assay [4] the target is Prostaglandin G/H synthase 1 (Homo sapiens) (UniProt P23219). Description: In vitro activity at a concentration of 10 uM against Prostaglandin G/H synthase 1. The essentials:
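Microsomes were prepared by 2000g spin for 5 min, then 100000g for 100 min, both at 4 °C. Microsomes (20 µg protein/tube) were incubated with arachidonic acid plus compound at 10 µM or vehicle. TXB₂ formed was measured by radioimmunoassay.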

Assay [5] concerns the target T2, Prostaglandin G/H synthase 2 (Mus musculus) (UniProt Q05769).
T2 sequence (whole entry): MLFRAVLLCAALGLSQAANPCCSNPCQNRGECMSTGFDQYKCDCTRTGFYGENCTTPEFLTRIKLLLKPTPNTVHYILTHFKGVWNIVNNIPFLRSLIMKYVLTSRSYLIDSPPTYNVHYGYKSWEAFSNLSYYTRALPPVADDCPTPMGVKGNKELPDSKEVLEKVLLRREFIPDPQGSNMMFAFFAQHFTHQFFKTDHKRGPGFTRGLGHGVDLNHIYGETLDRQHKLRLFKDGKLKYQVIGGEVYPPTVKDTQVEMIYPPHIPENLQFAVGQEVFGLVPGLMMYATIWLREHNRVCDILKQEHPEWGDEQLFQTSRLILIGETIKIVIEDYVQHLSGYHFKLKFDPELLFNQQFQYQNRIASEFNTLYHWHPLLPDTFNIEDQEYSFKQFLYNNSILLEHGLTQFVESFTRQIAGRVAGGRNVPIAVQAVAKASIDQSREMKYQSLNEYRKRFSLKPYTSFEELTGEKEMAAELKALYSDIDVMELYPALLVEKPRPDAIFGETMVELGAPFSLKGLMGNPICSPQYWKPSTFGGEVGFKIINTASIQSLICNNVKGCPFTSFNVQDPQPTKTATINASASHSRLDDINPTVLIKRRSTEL
The assay is described as follows: In vitro activity at a concentration of 10 uM against Prostaglandin G/H synthase 2.

Assay [6] is filed under the species Mus musculus. The assay is described as follows: Compound was evaluated to inhibit Nitrite accumulation in simulated macrophages. In kind it is functional.
For assay [7], the species on record is Mus musculus. Description: Compound was evaluated to inhibit PGE-2 accumulation in simulated macrophages. It is filed as functional. In a few lines:
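Adherent thioglycolate-elicited mouse peritoneal macrophages were stimulated with E. coli LPS (10 µg/mL) for 24 h at 37 °C in the presence of compound at 10 µM or vehicle. Supernatant PGE₂ was measured by radioimmunoassay and expressed as % inhibition, mean ± SEM, n = 6-9.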

Assay [8] is filed under the species Mus musculus. Described as §1. In kind it is functional, organism-based. In a few lines:
as §2

For assay [9], the species on record is Mus musculus. The assay is described as §3. It is filed as functional. In a few lines: as §4

The Inhibition is how much of the control response was suppressed. As a reminder, the IC50 is the concentration needed to halve the response being measured.

Sequence of Prostaglandin G/H synthase 1 (Homo sapiens) (P23219 whole entry): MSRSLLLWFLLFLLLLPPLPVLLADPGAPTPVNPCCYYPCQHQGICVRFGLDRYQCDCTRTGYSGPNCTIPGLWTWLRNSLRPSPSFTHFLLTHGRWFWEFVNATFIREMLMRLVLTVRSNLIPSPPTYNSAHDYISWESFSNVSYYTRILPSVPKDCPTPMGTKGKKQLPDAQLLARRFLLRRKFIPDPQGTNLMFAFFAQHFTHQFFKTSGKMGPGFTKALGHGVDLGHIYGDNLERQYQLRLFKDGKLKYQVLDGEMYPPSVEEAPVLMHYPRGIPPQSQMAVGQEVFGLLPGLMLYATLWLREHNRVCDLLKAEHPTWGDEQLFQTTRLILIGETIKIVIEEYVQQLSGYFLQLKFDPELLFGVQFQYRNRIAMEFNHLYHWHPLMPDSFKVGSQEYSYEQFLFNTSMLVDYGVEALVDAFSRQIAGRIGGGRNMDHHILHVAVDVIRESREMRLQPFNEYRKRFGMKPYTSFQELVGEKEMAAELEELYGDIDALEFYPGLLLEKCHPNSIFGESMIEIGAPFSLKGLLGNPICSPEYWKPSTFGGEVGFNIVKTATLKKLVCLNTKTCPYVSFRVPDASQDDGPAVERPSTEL

For `N#Cc1cc2c(nc1N1CCC(Cc3ccccc3)CC1)sc1c(Cl)nnnc12`, the figures for the Inhibition in the assay listed under Mus musculus [1] and in the assay listed under Mus musculus [3] were 48.8% and 57.9%, respectively. In assay [2], this compound showed an Activity (pM of citrulline min-1 (mg of protein)-1) of 13.1. In assay [4], the Activity ((ng of TXB2) (mg of protein)-1) worked out at 128.

Regarding `CC1CCN(c2nc3sc4c(N5CCC(C)CC5)nnnc4c3cc2C#N)CC1`, the Activity ((ng of PGE2) (mg of protein)-1) in assay [5] is 13.9. In addition, the Inhibition in the assay filed under Mus musculus [1] is 37.8%; in the assay filed under Mus musculus [3] it was 52.1%. In addition, the Activity (pM of citrulline min-1 (mg of protein)-1) in [2] amounted to 12.4. Moreover, the Activity ((ng of TXB2) (mg of protein)-1) in assay [4] amounted to 124.

With `CN1CCN(c2nnnc3c2sc2nc(N4CCN(Cc5ccccc5)CC4)c(C#N)cc23)CC1`, the Activity ((ng of PGE2) (mg of protein)-1) in [5] stood at 14.6. Moreover, the results for the Inhibition in the assay listed under Mus musculus [1] and in the assay filed under Mus musculus [3] were 50.6% and 55.1%, respectively. Besides, the Activity (pM of citrulline min-1 (mg of protein)-1) in assay [2] is 13.1. This compound also came in with an Activity ((ng of TXB2) (mg of protein)-1) in assay [4] of 123.

Turning to `CC1CCN(c2nnnc3c2sc2nc(N4CCOCC4)c(C#N)cc23)CC1`, the Activity ((ng of PGE2) (mg of protein)-1) in assay [5] is 13. The Inhibition in the assay filed under Mus musculus [1] was found to be 88.7%; in the assay listed under Mus musculus [3] it was 89.6%. In assay [2], this compound returned an Activity (pM of citrulline min-1 (mg of protein)-1) of 13.1. Also, the Activity ((ng of TXB2) (mg of protein)-1) in [4] stood at 130. The half-inhibitory concentration (IC50) in the assay listed under Mus musculus [6] was 3400 nM; in the assay listed under Mus musculus [7] it was 600 nM.

Turning to `CC(=O)c1ccc(N2CCN(c3nnnc4c3sc3nc(N5CCOCC5)c(C#N)cc34)CC2)cc1`, the Activity ((ng of PGE2) (mg of protein)-1) in [5] is 16.6. Besides, the Inhibition in the assay filed under Mus musculus [1] is 45.6%; in the assay filed under Mus musculus [3], 34.6%. The compound further had an Activity (pM of citrulline min-1 (mg of protein)-1) in assay [2] of 14.2. In assay [4], this compound showed an Activity ((ng of TXB2) (mg of protein)-1) of 142.

`N=C(N)NN` [PIMAGEDINE] had an IC50 in the assay filed under Mus musculus [8] of 25100 nM. In addition, the Activity (pM of citrulline min-1 (mg of protein)-1) in assay [2] came to 5.4.

Regarding `CC(=O)c1ccc(N2CCN(c3nc4sc5c(Cl)nnnc5c4cc3C#N)CC2)cc1`, the IC50 was found to be 11200 nM in the assay filed under Mus musculus [8] and 900 nM in the assay filed under Mus musculus [9]. The Inhibition is 44.7% in the assay listed under Mus musculus [1] and 94.5% in the assay filed under Mus musculus [3]. The compound also gave an Activity (pM of citrulline min-1 (mg of protein)-1) in [2] of 14.1. This compound also had an Activity ((ng of TXB2) (mg of protein)-1) in [4] of 104.

In assay [4], `COc1ccc2c(c1)c(CC(=O)O)c(C)n2C(=O)c1ccc(Cl)cc1` returned an Activity ((ng of TXB2) (mg of protein)-1) of 63.8.

With `N#Cc1cc2c(nc1N1CCOCC1)sc1c(N3CCSCC3)nnnc12`, the Inhibition in the assay filed under Mus musculus [1] is on record as 31.4%; in the assay filed under Mus musculus [3] it was 36.1%.

The compound `N#Cc1cc2c(nc1N1CCOCC1)sc1c(N3CCNCC3)nnnc12` displayed an Activity ((ng of PGE2) (mg of protein)-1) in [5] of 16.5. Also, the Inhibition in the assay listed under Mus musculus [1] is given as 43.3%; in the assay filed under Mus musculus [3] it was 31.3%. The Activity (pM of citrulline min-1 (mg of protein)-1) in [2] was found to be 15.1. The Activity ((ng of TXB2) (mg of protein)-1) in [4] came out at 149.

Consider `C[C@@H]1C[C@H]2[C@@H]3CCC4=CC(=O)C=C[C@]4(C)[C@@]3(F)[C@@H](O)C[C@]2(C)[C@@]1(O)C(=O)CO` [DEXAMETHASONE], for which the half-maximal inhibitory concentration (IC50) in the assay filed under Mus musculus [8] turned out to be 35.8 nM; in the assay filed under Mus musculus [9] it was 1 nM.

For `CC1CCN(c2nc3sc4c(Cl)nnnc4c3cc2C#N)CC1`, the Inhibition worked out at 6.1% in the assay filed under Mus musculus [1] and 49% in the assay listed under Mus musculus [3]. For the same compound, the Activity ((ng of TXB2) (mg of protein)-1) in assay [4] came to 130.

Consider `N#Cc1cc2c(nc1N)sc1c(Cl)nnnc12`, for which the Inhibition in the assay listed under Mus musculus [1] is reported as 13.9%; in the assay filed under Mus musculus [3], 1%.

On to `CC(=O)c1ccc(N2CCN(c3nnnc4c3sc3nc(N5CCN(Cc6ccccc6)CC5)c(C#N)cc34)CC2)cc1`, for which the Activity ((ng of PGE2) (mg of protein)-1) in [5] is 15.8. In addition, the Inhibition in the assay filed under Mus musculus [1] is given as 51.6%; in the assay filed under Mus musculus [3], 50.1%. In [2], this compound yielded an Activity (pM of citrulline min-1 (mg of protein)-1) of 13.5. Moreover, the Activity ((ng of TXB2) (mg of protein)-1) in assay [4] was 134.

With `N#Cc1cc2c(nc1NCc1ccccc1)sc1c(N3CCOCC3)nnnc12`, the results for the Inhibition in the assay filed under Mus musculus [1] and in the assay listed under Mus musculus [3] were 41.1% and 28.5%, respectively.

In the case of `N#Cc1cc2c(nc1N1CCOCC1)sc1c(Cl)nnnc12`, the Inhibition in the assay listed under Mus musculus [1] came to 51.8%; in the assay filed under Mus musculus [3], 59.5%. In assay [2], the Activity (pM of citrulline min-1 (mg of protein)-1) was found to be 14. Also, in assay [4], the Activity ((ng of TXB2) (mg of protein)-1) came to 112.

The compound `CC(=O)c1ccc(N2CCN(c3nnnc4c3sc3nc(N5CCC(C)CC5)c(C#N)cc34)CC2)cc1` had an Activity ((ng of PGE2) (mg of protein)-1) in assay [5] of 14.3. The Inhibition in the assay listed under Mus musculus [1] is on record as 42.6%; in the assay listed under Mus musculus [3], 45.6%. In [2], this compound displayed an Activity (pM of citrulline min-1 (mg of protein)-1) of 12.5. Moreover, the Activity ((ng of TXB2) (mg of protein)-1) in [4] was 127.

Regarding `CN1CCN(c2nnnc3c2sc2nc(NCc4ccccc4)c(C#N)cc23)CC1`, the figures for the Inhibition in the assay filed under Mus musculus [1] and in the assay listed under Mus musculus [3] were 14.1% and 56.4%, respectively.

On to `CS(=O)(=O)Nc1ccc([N+](=O)[O-])cc1OC1CCCCC1` [NS-398], for which, in the assay listed under Mus musculus [9], half-maximal inhibition (IC50) was put at 3.1 nM.

For the compound `N#Cc1cc2c(nc1NCc1ccccc1)sc1c(Br)nnnc12`, the results for the Inhibition in the assay listed under Mus musculus [1] and in the assay filed under Mus musculus [3] were 12.2% and 0.4%, respectively.
